Test results taken from the array DNA melting data of Ke et al. (doi:10.1101/2024.01.08.574731).

How the values were obtained:
[1] = melting temperature; fluorescence melt of hairpins on a sequencing array, two-state fit, raised by 9.35 °C to match UV melts; settings: sodium 0.088 M
Summary of the method: (§1)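 Cy3 signals were normalised both to pre-quench Cy3 and to control constructs. They came from library hairpins carrying annealed Cy3 and quencher oligos on a sequenced MiSeq flow cell, imaged in 50 mM Na-HEPES pH 8.0, 25 mM NaCl, in 2.5 °C steps up to 60 °C. Bootstrapped two-state fits gave melting temperature and folding enthalpy, and four replicates were combined by inverse variance. Fitted temperatures were then raised by 9.35 °C to match UV melts.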

[2] = folding enthalpy; higher = less favourable; fluorescence melt of hairpins on a sequencing array, two-state fit; settings: sodium 0.088 M
Summary of the method: as §1

Sequence | Tm [1] | folding enthalpy [2]
GATCATGCAGATGATC ((((((....)))))) | 51.4 °C | -164 kJ/mol
GAGTGTGGAAACGCACTC (((((.(....).))))) | 52.8 °C | -176 kJ/mol
GATCAAAACGTTGATC ((((((....)))))) | 39.8 °C | -118 kJ/mol
GGATGCGAAAGCACGTCC ((((((....)))..))) | 33.1 °C | -50.3 kJ/mol
GCCATGGCGAAAGCCGGC (((..(((....)))))) | 62 °C | -67.9 kJ/mol
GGAGCACCGAAAGGTTCC (((..(((....)))))) | 30.2 °C | -47.3 kJ/mol
GCGCCGCGAAAGCCTCGC (((..((....))..))) | 44.4 °C | -80.6 kJ/mol
GCCCGGCGAAAGCCGCGC ((.((((....)))).)) | 60.1 °C | -72.6 kJ/mol
CGGTTACGGAAACGTCCG (((..(((....)))))) | 36.1 °C | -97.6 kJ/mol
GGTAACGAAAGTTACACC ((((((....)))..))) | 43.5 °C | -58.2 kJ/mol
GCATAGCGAAAGCAATGC ((((.((....)).)))) | 60.4 °C | -96.8 kJ/mol
GGGATCGAAAGATGCCCC ((((((....)))..))) | 49.2 °C | -62.9 kJ/mol
GAAATGGGAAACCGTTTC ((((.((....)).)))) | 43.6 °C | -140 kJ/mol
GGCCTTCGAAAGAAGCC (((.(((....)))))) | 51.4 °C | -116 kJ/mol
GTAATGAAAATTAC (((((....))))) | 34.1 °C | -65.3 kJ/mol
GTAGGGACGAAAGTCTAC (((..(((....)))))) | 30 °C | -50.1 kJ/mol
GATCGGTATGCCGATC ((((((....)))))) | 62.1 °C | -175 kJ/mol
GATCCACATATGGATC ((((((....)))))) | 50.6 °C | -172 kJ/mol
GCTCCGCGAAAGCAGAGC ((((.((....)).)))) | 64 °C | -132 kJ/mol
GCGACTCTTCGC ((((....)))) | 50.6 °C | -96.3 kJ/mol
GTAGGGCCGAAAGGCTAC (((..(((....)))))) | 35 °C | -38.9 kJ/mol
GATCCCGATCGGGATC ((((((....)))))) | 62.3 °C | -211 kJ/mol
GCGAGGCGAAAGCGTAGC ((.(.((....)).).)) | 51 °C | -64.5 kJ/mol
GTAGATCGAAAGATATAC (((.(((....))).))) | 42.3 °C | -136 kJ/mol

Sequence | Tm [1] | folding enthalpy [2]
GATCATAGTTATGATC ((((((....)))))) | 48.2 °C | -167 kJ/mol
GTGCCTCGAAAGAGCCAC (((.(((....))).))) | 43.2 °C | -87.7 kJ/mol
GCTTCTTCGAAAGAAAGC (((..(((....)))))) | 30.3 °C | -67 kJ/mol
GAGGAACGAAAGTTCTC (((.(((....)))))) | 38.9 °C | -57 kJ/mol
GATCCGATAACGGATC ((((((....)))))) | 59.1 °C | -139 kJ/mol
GCCAAGCGAAAGCTAAGC ((..(((....)))..)) | 37.6 °C | -60.2 kJ/mol
GGCCGGCGAAAGCCCGCC (((.(((....))).))) | 59.7 °C | -125 kJ/mol
GGCGTCGAAAGACAAGCC ((((((....)))..))) | 55.2 °C | -182 kJ/mol
GGCGCAGGAAACTGCGTC (.(((((....))))).) | 66.1 °C | -86.2 kJ/mol
GCCCGCGAAAGCGATGGC ((((((....)))..))) | 62 °C | -82.8 kJ/mol
GAAAAGCGAAAGCTTTC (((.(((....)))))) | 43.5 °C | -59.5 kJ/mol
GATCAGAAGCCTGATC ((((((....)))))) | 47.1 °C | -133 kJ/mol
GCCGGGTCGAAAGACGGC (((..(((....)))))) | 54.9 °C | -130 kJ/mol
GGTTTAGCGAAAGCTACC (((..(((....)))))) | 32 °C | -50.5 kJ/mol
GTCCTAGGAAACCAGGAC (((((.(....).))))) | 45.3 °C | -120 kJ/mol
GCCCGGCGAAAGCTCGGC (((..((....))..))) | 52.7 °C | -68.5 kJ/mol
CGTATTCGGAAACGAACG (((..(((....)))))) | 28.4 °C | -72 kJ/mol
GTACTCGAAAGAGGGTAC ((((((....)))..))) | 33.7 °C | -59.5 kJ/mol
GATGACGAAAGTCATATC ((((((....)))..))) | 50 °C | -58.5 kJ/mol
GATCGAAGGCTCGATC ((((((....)))))) | 50.1 °C | -130 kJ/mol
GATCTTGGAAACAGGATC ((((.((....)).)))) | 39.1 °C | -120 kJ/mol
GTAGTAACGAAAGTTTAC (((..(((....)))))) | 27.1 °C | -37.9 kJ/mol
GCAGCGCGAAAGCACGGC ((.(.((....)).).)) | 53.9 °C | -95.8 kJ/mol
GTGGAAGGAAACTTCCAC (((((((....))))))) | 62 °C | -179 kJ/mol

Sequence | Tm [1] | folding enthalpy [2]
GAGGTCCGAAAGGACTC (((.(((....)))))) | 47.9 °C | -49.9 kJ/mol
GGGACTCGAAAGAGCCC (((.(((....)))))) | 54.9 °C | -120 kJ/mol
GTACACGAAAGTGGTTAC ((((((....)))..))) | 30.5 °C | -44.9 kJ/mol
GTAGTCGAAAGACGCTAC ((((((....)))..))) | 36.1 °C | -59.4 kJ/mol
GCGTATCGAAAGATTCGC (((.(((....))).))) | 53.9 °C | -179 kJ/mol
GGAAACGAAAGTTGTCC ((((((....))).))) | 31.5 °C | -76.3 kJ/mol
GGGTCAGAAATGACCC ((((((....)))))) | 65.1 °C | -144 kJ/mol
AAATGGAAACATTT (((((....))))) | 27.2 °C | -39.7 kJ/mol
GATCCTCCCGAGGATC ((((((....)))))) | 56.4 °C | -155 kJ/mol
GCCAGGGCGAAAGCCGGC (((..(((....)))))) | 63.3 °C | -71.4 kJ/mol
CGTGCCGGAAACGGACG (((.(((....)))))) | 48.7 °C | -92.2 kJ/mol
GATCCTCCCAAGGATC ((((((....)))))) | 53.1 °C | -180 kJ/mol
GATCCGCTATCGGATC ((((((....)))))) | 57.2 °C | -168 kJ/mol
GTGGACCGAAAGGTACAC (((.(((....))).))) | 67 °C | -127 kJ/mol
GATTCCGAAAGGAACATC ((((((....)))..))) | 25.2 °C | -50.4 kJ/mol
GATCTGGTTGCAGATC ((((((....)))))) | 51.1 °C | -179 kJ/mol
GCGGTAGGCCGC ((((....)))) | 63.7 °C | -72.6 kJ/mol
GCCAATCGAAAGATGGC (((.(((....)))))) | 55.4 °C | -148 kJ/mol
GTGCAGCGAAAGCTTCAC (((.(((....))).))) | 51.6 °C | -116 kJ/mol
GCCGCGGGAAACCGCAGC ((.((((....)))).)) | 59.3 °C | -70.5 kJ/mol
GTAGACGGAAACGTCTAC (((((((....))))))) | 61.3 °C | -210 kJ/mol
GATCGCACGAGCGATC ((((((....)))))) | 68.4 °C | -133 kJ/mol
GATCGACTAATCGATC ((((((....)))))) | 49.9 °C | -127 kJ/mol
GGGACCGAAAGGTCACCC ((((((....)))..))) | 56.9 °C | -51 kJ/mol

Sequence | Tm [1] | folding enthalpy [2]
GGGTCTCGAAAGAGCCC (((.(((....)))))) | 58.2 °C | -134 kJ/mol
GTTTGCGAAAGCAGAAAC ((((((....)))..))) | 34.2 °C | -46.7 kJ/mol
GGGCGTCGAAAGACTCCC (((.(((....))).))) | 53.9 °C | -160 kJ/mol
GATCATTAAATGATC ((((((...)))))) | 44 °C | -120 kJ/mol
GTACATCGAAAGATATAC (((.(((....))).))) | 29.6 °C | -66.9 kJ/mol
GCTTCGCGAAAGCGCTGC ((..(((....)))..)) | 41.4 °C | -95.8 kJ/mol
GATCACTAGGGTGATC ((((((....)))))) | 57.3 °C | -175 kJ/mol
GCGGGGGGAAACCCTCGC (((.(((....))).))) | 61.6 °C | -159 kJ/mol
GTAGCCGAAAGGCTCTAC ((((((....)))..))) | 38.6 °C | -36.8 kJ/mol
GATCCAAGCATGGATC ((((((....)))))) | 51.8 °C | -172 kJ/mol
GCGTCATAACGC ((((....)))) | 53.3 °C | -98 kJ/mol
GGACCCCGAAAGGGTCC (((.(((....)))))) | 68 °C | -126 kJ/mol
GAGTTGCGAAAGCACCTC (((.(((....))).))) | 47 °C | -110 kJ/mol
GACACCCGAAAGGGCGTC (((.(((....))).))) | 58.9 °C | -154 kJ/mol
GAACAGCGAAAGCTCTTC (((.(((....))).))) | 34.3 °C | -60.8 kJ/mol
GATCACTTAAGTGATC ((((((....)))))) | 59.3 °C | -159 kJ/mol
GGCCACGAAAGTGTGGCC ((((((....)))..))) | 68.5 °C | -140 kJ/mol
GATCCCTACGGGGATC ((((((....)))))) | 62.1 °C | -165 kJ/mol
GATCCGAAGCCGGATC ((((((....)))))) | 55.4 °C | -166 kJ/mol
GCAATGGGAAACTATTGC (((((.(....).))))) | 47 °C | -140 kJ/mol
GTTAAGGAAACTTAAC ((((((....)))))) | 43 °C | -121 kJ/mol
